Activity calls are given as the source filed them. The rule behind the calls is not given here.
Assays:
Cannabinoid receptor 1 [1] = target: T1, Cannabinoid receptor 1 (Rattus norvegicus, UniProt P20272); experiment: Displacement of [3H]CP55940 from CB1 receptor in rat brain membranes by scintillation counting method; type: cell membranes
Summary of the method: (§1)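 Competition binding against [3H]CP-55,940 using rat brain membranes (CB1) or membranes of HEK293 cells expressing mouse or human CB2. IC50 from nonlinear regression, converted to Ki. Each experiment run in triplicate; Ki is the mean of three independent experiments.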

Cannabinoid receptor 2 [2] = target: T2, Cannabinoid receptor 2 (Mus musculus, UniProt P47936); experiment: Displacement of [3H]CP55940 from mouse CB2 receptor expressed in HEK293 cell membranes by scintillation counting method; summary of the method: as §1
[3] = Half life in mouse plasma assessed as esterase-mediated compound hydrolysis at 200 uM by HPLC method; type: ADME, cell-free
Summary of the method: (§2)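 Compound diluted to 200 μM in mouse or rat plasma and shaken at 37 °C, 100 rpm. Samples taken at timed points, diluted 1:4 in acetonitrile and centrifuged. Supernatant analysed by reversed-phase C18 HPLC, acetonitrile/acidified water gradient, UV detection. 4-Nitrophenyl butyrate run as control in each experiment. Half-life from exponential decay fit.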

[4] = Half life in rat plasma assessed as esterase-mediated compound hydrolysis at 200 uM by HPLC method; type: ADME, cell-free; summary of the method: as §2
Cannabinoid receptor 1 [5] = target: T1, Cannabinoid receptor 1; experiment: Agonist activity at rat CB1 receptor expressed in HEK293 cells assessed as decrease in forskolin-stimulated cAMP levels after 30 mins; type: functional, cell-based
Summary of the method: (§3)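 Stably transfected HEK293 cells harvested with Versene, washed in HBSS, resuspended in stimulation buffer. Cells exposed to graded compound concentrations in buffer containing forskolin (2 μM final), 30 min at room temperature. cAMP read by TR-FRET (Eu-cAMP tracer plus ULight anti-cAMP antibody, 60 min room temperature). EC50 from nonlinear regression.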

[6] = target: Cannabinoid receptor 1 (Rattus norvegicus) (UniProt P20272); experiment: Agonist activity at rat CB1 receptor expressed in HEK293 cells assessed as decrease in forskolin-stimulated cAMP levels at 500 nM after 30 mins relative to CP-55940; type: functional, cell-based
Cannabinoid receptor 2 [7] = target: T3, Cannabinoid receptor 2 (Homo sapiens, UniProt P34972); experiment: Agonist activity at human CB2 receptor expressed in HEK293 cells assessed as decrease in forskolin-stimulated cAMP levels after 30 mins; type: functional, cell-based; summary of the method: as §3
Cannabinoid receptor 2 [8] = target: T3, Cannabinoid receptor 2; experiment: Agonist activity at human CB2 receptor expressed in HEK293 cells assessed as decrease in forskolin-stimulated cAMP levels at 500 nM after 30 mins relative to CP-55940; type: functional, cell-based
Rattus norvegicus [9] = experiment: Hypothermic activity in Sprague-Dawley rat assessed as decrease in rectal body temperature at 3 mg/kg, sc measured over 6 hrs; type: functional
Summary of the method: (§4)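 Female Sprague-Dawley rats, 250–350 g, n = 6/group, retested with ≥5 days between sessions. Dosed sc (1.0 mL/kg) in 20% ethanol/20% alkamuls/60% saline diluted with saline. Rectal thermistor at 6 cm depth. Two baselines 15 min apart, then readings every 30 min for 3 h and hourly to 6 h. Change taken from mean baseline.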

Rattus norvegicus [10] = experiment: Hypothermic activity in sc dosed Sprague-Dawley rat assessed as decrease in rectal body temperature measured over 6 hrs; type: functional; summary of the method: as §4
Rattus norvegicus [11] = experiment: Hypothermic activity in Sprague-Dawley rat assessed as time required for decrease in rectal body temperature at 0.1 to 3 mg/kg, sc; type: functional; summary of the method: as §4
Cannabinoid receptor 2 [12] = target: T3, Cannabinoid receptor 2; experiment: Displacement of [3H]CP55940 from human CB2 receptor expressed in HEK293 cell membranes by scintillation counting method; summary of the method: as §1
Rattus norvegicus [13] = experiment: Hypothermic activity in Sprague-Dawley rat assessed as decrease in rectal body temperature at 1 mg/kg, sc measured over 6 hrs; type: functional; summary of the method: as §4
Rattus norvegicus [14] = experiment: Hypothermic activity in Sprague-Dawley rat assessed as decrease in rectal body temperature at 0.1 mg/kg, sc measured over 6 hrs; type: functional; summary of the method: as §4
Rattus norvegicus [15] = experiment: Hypothermic activity in Sprague-Dawley rat assessed as decrease in rectal body temperature at 0.1 mg/kg, sc after 6 hrs; type: functional, organism-based; summary of the method: as §4
Rattus norvegicus [16] = experiment: Hypothermic activity in Sprague-Dawley rat assessed as time required for decrease in rectal body temperature at 0.01 to 1 mg/kg, sc; type: functional; summary of the method: as §4
Mus musculus [17] = experiment: Analgesic activity in CD1 mouse assessed as increase in tail flick latency at 1 mg/kg, ip measured at 20 mins relative to control; type: functional
Summary of the method: (§5)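 Male CD-1 mice, 30–35 g, n = 6, each used once, habituated over three mock sessions at 38 °C. Tail-flick latency in a 52 °C water bath at baseline, then 20, 60, 180 and 360 min after ip dosing (10 mL/kg). Vehicle 2% DMSO/4% Tween-80/4% propylene glycol with saline, freshly prepared. Scored as %MPE.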

Mus musculus [18] = experiment: Analgesic activity in CD1 mouse assessed as increase in tail flick latency at 1 mg/kg, ip measured at 60 mins relative to control; type: functional; summary of the method: as §5
Mus musculus [19] = experiment: Analgesic activity in CD1 mouse assessed as increase in tail flick latency at 1 mg/kg, ip measured at 180 mins relative to control; type: functional; summary of the method: as §5
Mus musculus [20] = experiment: Analgesic activity in CD1 mouse assessed as increase in tail flick latency at 1 mg/kg, ip measured at 360 mins relative to control; type: functional; summary of the method: as §5
Squirrel monkey [21] = experiment: Induction of CB1-related discriminative stimulus effect in squirrel monkey at 0.001 mg/kg, im after 1 hr; type: functional, organism-based; conditions: Saimiri sciureus
Summary of the method: (§6)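 Squirrel monkeys trained on two levers to discriminate 0.01 mg/kg im CB1 agonist from vehicle. After im test dosing, sequential sessions began at 15, 30, 60, 120, 240, 480 and 960 min, with some groups also tested at 36 and 48 h. Measured percent responding on the agonist lever (≥90% counted as full substitution) and overall response rate.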

Squirrel monkey [22] = experiment: Induction of CB1-related discriminative stimulus effect in squirrel monkey at 0.001 mg/kg, im after 4 to 16 hrs; type: functional, organism-based; conditions: Saimiri sciureus; summary of the method: as §6
Squirrel monkey [23] = experiment: Induction of CB1-related discriminative stimulus effect in squirrel monkey assessed as time required for 50% loss of full effect at 0.001 mg/kg, im; type: functional, organism-based; conditions: Saimiri sciureus; summary of the method: as §6
Squirrel monkey [24] = experiment: Effect on response rate in squirrel monkey at 0.001 mg/kg, im; type: functional, organism-based; conditions: Saimiri sciureus; summary of the method: as §6
Squirrel monkey [25] = experiment: Induction of CB1-related discriminative stimulus effect in squirrel monkey at 0.003 mg/kg, im measured within 15 mins; type: functional, organism-based; conditions: Saimiri sciureus; summary of the method: as §6
Squirrel monkey [26] = experiment: Induction of CB1-related discriminative stimulus effect in squirrel monkey assessed as time required for 50% loss of full effect at 0.003 mg/kg, im; type: functional, organism-based; conditions: Saimiri sciureus; summary of the method: as §6
Squirrel monkey [27] = experiment: Induction of CB1-related discriminative stimulus effect in squirrel monkey at 0.003 mg/kg, im measured after 24 hrs; type: functional, organism-based; conditions: Saimiri sciureus
Squirrel monkey [28] = experiment: Induction of CB1-related discriminative stimulus effect in squirrel monkey at 0.003 mg/kg, im measured at 36 hrs; type: functional, organism-based; conditions: Saimiri sciureus; summary of the method: as §6
Cannabinoid receptor 1 [29] = target: T1, Cannabinoid receptor 1; experiment: Binding affinity to rat CB1 receptor
Summary of the method: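 Competition displacement of [3H]CP-55,940 from rat brain membranes (CB1 source). IC50 from nonlinear regression of competition curves, converted to Ki. Each experiment run in triplicate; Ki is the mean of three independent experiments.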

Cannabinoid receptor 2 [30] = target: T2, Cannabinoid receptor 2; experiment: Binding affinity to mouse CB2 receptor; summary of the method: as §1
Squirrel monkey [31] = experiment: Effect on response rate in squirrel monkey at 0.003 mg/kg, im; type: functional, organism-based; conditions: Saimiri sciureus; summary of the method: as §6
Rattus norvegicus [32] = experiment: Hypothermic activity in Sprague-Dawley rat assessed as time required for decrease in rectal body temperature at 0.03 to 3 mg/kg, sc; type: functional; summary of the method: as §4

T2 sequence (P47936 whole entry): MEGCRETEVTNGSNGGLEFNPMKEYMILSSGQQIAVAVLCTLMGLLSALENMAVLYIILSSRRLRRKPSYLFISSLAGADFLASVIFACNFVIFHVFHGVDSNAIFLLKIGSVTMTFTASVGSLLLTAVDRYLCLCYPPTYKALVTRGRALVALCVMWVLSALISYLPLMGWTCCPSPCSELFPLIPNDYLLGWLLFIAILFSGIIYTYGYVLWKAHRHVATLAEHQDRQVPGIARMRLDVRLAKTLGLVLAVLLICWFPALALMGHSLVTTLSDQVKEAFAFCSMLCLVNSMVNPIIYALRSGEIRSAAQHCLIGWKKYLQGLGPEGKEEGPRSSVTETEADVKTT
T3 sequence (P34972 whole entry): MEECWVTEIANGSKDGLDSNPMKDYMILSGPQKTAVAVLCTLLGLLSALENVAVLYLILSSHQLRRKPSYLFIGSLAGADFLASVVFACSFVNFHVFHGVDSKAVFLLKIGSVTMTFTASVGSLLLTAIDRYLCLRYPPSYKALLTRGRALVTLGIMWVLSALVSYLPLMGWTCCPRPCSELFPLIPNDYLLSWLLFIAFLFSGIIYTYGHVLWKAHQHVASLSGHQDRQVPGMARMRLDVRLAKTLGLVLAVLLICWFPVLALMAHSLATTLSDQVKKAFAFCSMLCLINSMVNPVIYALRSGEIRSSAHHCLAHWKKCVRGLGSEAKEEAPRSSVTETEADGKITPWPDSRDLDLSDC
Cannabinoid receptor 1 (Rattus norvegicus), sequence (P20272 whole entry): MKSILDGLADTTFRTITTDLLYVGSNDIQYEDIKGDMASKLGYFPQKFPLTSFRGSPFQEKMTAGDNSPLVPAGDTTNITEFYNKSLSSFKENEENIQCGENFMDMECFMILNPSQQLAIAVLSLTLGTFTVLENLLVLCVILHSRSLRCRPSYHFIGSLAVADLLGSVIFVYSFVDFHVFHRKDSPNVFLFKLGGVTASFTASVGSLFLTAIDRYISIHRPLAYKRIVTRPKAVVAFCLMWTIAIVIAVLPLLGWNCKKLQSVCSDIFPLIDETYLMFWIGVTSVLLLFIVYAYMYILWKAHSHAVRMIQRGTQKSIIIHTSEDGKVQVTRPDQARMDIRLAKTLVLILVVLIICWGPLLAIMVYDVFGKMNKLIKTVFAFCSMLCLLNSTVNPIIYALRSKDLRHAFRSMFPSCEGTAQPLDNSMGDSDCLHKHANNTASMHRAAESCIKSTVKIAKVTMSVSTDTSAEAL
T1 sequence (P20272 whole entry): as above

CC1(C)Oc2cc(CC(=O)O)cc(O)c2[C@@H]2C[C@H](O)CC[C@H]21
Ki (Cannabinoid receptor 1 [1]): > 10 µM
Ki (Cannabinoid receptor 2 [2]): > 10 µM

CC1(C)Oc2cc(CC(=O)O)cc(O)c2[C@@H]2C[C@@H](O)CC[C@H]21
Ki (Cannabinoid receptor 1 [1]): > 10 µM
Ki (Cannabinoid receptor 2 [2]): > 10 µM

CCCCOC(=O)C(C)(C)c1cc(O)c2c(c1)OC(C)(C)[C@@H]1CC[C@@H](O)C[C@@H]21
t1/2 [3]: 2.7 min
t1/2 [4]: 10.2 min
EC50 (Cannabinoid receptor 1 [5]): 0.0086 µM
Emax [6]: 85%
EC50 (Cannabinoid receptor 2 [7]): 0.009 µM
Emax (Cannabinoid receptor 2 [8]): 85%
T (Rattus norvegicus [9]): 4.7 - 7.2 °C
Activity (Rattus norvegicus [10]): Dose-dependent effect
ED50 (Rattus norvegicus [10]): 0.74 mg/kg
Time (Rattus norvegicus [11]): 1 to 3 h

CC(C)(C(=O)O)c1cc(O)c2c(c1)OC(C)(C)[C@@H]1CC[C@@H](O)C[C@@H]21
Ki (Cannabinoid receptor 1 [1]): > 10 µM
Ki (Cannabinoid receptor 2 [2]): > 10 µM

CC(C)(C(=O)O)c1cc(O)c2c(c1)OC(C)(C)[C@@H]1CC=C(CO)C[C@@H]21
Ki (Cannabinoid receptor 1 [1]): > 10 µM
Ki (Cannabinoid receptor 2 [2]): > 10 µM

CCCCOC(=O)C(C)(C)c1cc(O)c2c(c1)OC(C)(C)[C@@H]1CC[C@@H](CO)C[C@@H]21
Ki (Cannabinoid receptor 1 [1]): 0.0024 µM
Ki (Cannabinoid receptor 2 [2]): 0.0001 µM
Ki (Cannabinoid receptor 2 [12]): 0.0031 µM
t1/2 [3]: 3.1 min
t1/2 [4]: 39.2 min
EC50 (Cannabinoid receptor 1 [5]): 0.0025 µM
Emax [6]: 87%
EC50 (Cannabinoid receptor 2 [7]): 0.0003 µM
Emax (Cannabinoid receptor 2 [8]): 82%
T (Rattus norvegicus [13]): 4.7 - 7.2 °C
Activity (Rattus norvegicus [10]): Dose-dependent effect
ED50 (Rattus norvegicus [10]): 0.04 mg/kg
T (Rattus norvegicus [14]): >4 °C
Activity (Rattus norvegicus [15]): inactive
Time (Rattus norvegicus [16]): 1 to 3 h
MPE (Mus musculus [17]): 94%
MPE (Mus musculus [18]): 96%
MPE (Mus musculus [19]): 97%
MPE (Mus musculus [20]): 58%
Activity (Squirrel monkey [21]): Active
Activity (Squirrel monkey [22]): inactive
T1/2 (Squirrel monkey [23]): 48 min
Activity (Squirrel monkey [24]): inactive

CCCCOC(=O)Cc1cc(O)c2c(c1)OC(C)(C)[C@@H]1CC[C@@H](O)C[C@@H]21
Ki (Cannabinoid receptor 1 [1]): 0.238 µM
Ki (Cannabinoid receptor 2 [2]): 0.317 µM
Ki (Cannabinoid receptor 2 [12]): 0.432 µM

CCCCCCC(C)(C)c1cc(O)c2c(c1)OC(C)(C)[C@@H]1CC=C(CO)C[C@@H]21
ED50 (Rattus norvegicus [10]): 0.04 mg/kg
Time (Rattus norvegicus [16]): 1 to 3 h
Activity (Squirrel monkey [25]): Active
T1/2 (Squirrel monkey [26]): 66 min
Activity (Squirrel monkey [27]): Active
Activity (Squirrel monkey [28]): inactive
Ki (Cannabinoid receptor 1 [29]): 0.0007 µM
Ki (Cannabinoid receptor 2 [30]): 0.0002 µM
Activity (Squirrel monkey [31]): inactive

CC(C)(C(=O)O)c1cc(O)c2c(c1)OC(C)(C)[C@@H]1CC[C@H](O)C[C@@H]21
Ki (Cannabinoid receptor 1 [1]): > 10 µM
Ki (Cannabinoid receptor 2 [2]): > 10 µM

CCCCOC(=O)C(C)(C)c1cc(O)c2c(c1)OC(C)(C)[C@@H]1CC=C(CO)C[C@@H]21
t1/2 [3]: 5 min
t1/2 [4]: 39.1 min
EC50 (Cannabinoid receptor 1 [5]): 0.0046 µM
Emax [6]: 89%
EC50 (Cannabinoid receptor 2 [7]): 0.0057 µM
Emax (Cannabinoid receptor 2 [8]): 83%
T (Rattus norvegicus [9]): 4.7 - 7.2 °C
Activity (Rattus norvegicus [10]): Dose-dependent effect
ED50 (Rattus norvegicus [10]): 0.04 mg/kg
Time (Rattus norvegicus [32]): 1 to 3 h
T (Rattus norvegicus [14]): >4 °C
Activity (Rattus norvegicus [15]): inactive

CCCCOC(=O)Cc1cc(O)c2c(c1)OC(C)(C)[C@@H]1CC[C@H](O)C[C@@H]21
Ki (Cannabinoid receptor 1 [1]): 0.75 µM
Ki (Cannabinoid receptor 2 [2]): 0.654 µM
Ki (Cannabinoid receptor 2 [12]): 0.733 µM

CCCCOC(=O)C(C)(C)c1cc(O)c2c(c1)OC(C)(C)[C@@H]1CC[C@H](O)C[C@@H]21
t1/2 [3]: 2.8 min
t1/2 [4]: 5.6 min

CC(C)(C(=O)O)c1cc(O)c2c(c1)OC(C)(C)[C@@H]1CC[C@@H](CO)C[C@@H]21
Ki (Cannabinoid receptor 1 [1]): > 10 µM
Ki (Cannabinoid receptor 2 [2]): > 10 µM
